Screening results as filed in PubChem BioAssay.
bovine MsrA act: activates bovine MsrA enzyme; purified bovine MsrA, absorbance read-out; activation, % at 10.6 µM; hit rate 0.3% among 360,000; in the data active = activation above about 7.5%;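 also: 0% = vehicle and 100% = reference activator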
Tb MetRS inh: Trypanosoma brucei MetRS inhibition. purified T. brucei MetRS, ATP depletion, Kinase-Glo luminescence. inhibition, % at 11.9 µM. hit rate 0.4% among 360,000;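 active = inhibition above a per-plate cutoff of the control wells' mean inhibition plus 3 SD, cut at about 5.5% in these data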;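 also: 0% = DMSO wells median and 100% = median of wells with control inhibitor compound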
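Material – parasite MetRS enzyme · Medium – HEPES-MgCl2-KCl buffer plus DTT, spermine, BSA, pyrophosphatase · Reagent – ATP, methionine and E. coli bulk tRNA substrates · Times – 15 min enzyme-compound preincubation, 2 h reaction, 10 min detection, 25 °C · Measured by – luminescence of leftover ATP · Evaluation – percent inhibition relative to median high and low control wells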
proCasp3 act: activators of human procaspase-3 | P42574 | recombinant procaspase-3 D3A, Ac-DEVD-pNA absorbance 405 nm | activation, % at 8.5 µM | hit rate 0.11% among 330,000 | AID 463141;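 active = activation above the mean of all tested compounds plus 3 SD, cut at about 21% in these data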;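 also: 0% = DMSO alone and 100% = DMSO wells spiked with extra 5 µM PC-3 D3A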
Target sequence (P42574 whole entry D9A/D28A/D175A): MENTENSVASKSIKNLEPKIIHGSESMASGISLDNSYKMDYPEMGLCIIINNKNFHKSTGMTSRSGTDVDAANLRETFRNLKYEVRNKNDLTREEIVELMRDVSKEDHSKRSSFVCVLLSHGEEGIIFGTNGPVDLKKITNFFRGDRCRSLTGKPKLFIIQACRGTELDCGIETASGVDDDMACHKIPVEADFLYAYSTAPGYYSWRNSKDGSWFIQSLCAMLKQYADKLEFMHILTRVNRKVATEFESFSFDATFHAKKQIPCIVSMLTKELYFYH
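Technique: 405 nm absorbance of p-nitroaniline, reads at 0 and 120 min; Test system: Procaspase-3 D3A mutant; Incubation: 1 h enzyme-compound preincubation, then 2 h substrate reaction, 25 °C; Repeats: singlicate, each compound tested once; Benchmarks: low control DMSO wells, high control DMSO plus 5 µM PC-3 D3A.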
procasp7 counter: counter-screen for procaspase-3 activators: activators of human procaspase-7 | P55210 | activation, % at 8.5 µM | recombinant procaspase-7, Ac-DEVD-pNA absorbance 405 nm; D23A/D198A/D206A triple mutant, cannot self-cleave; scale: DMSO 0, 5 µM enzyme 100 | hit rate 0.093% among 330,000;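 active = percent activation above the screen-wide mean plus 3 SD, cut at about 25% in these data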
Target sequence (P55210 whole entry D23A/D198A/D206A): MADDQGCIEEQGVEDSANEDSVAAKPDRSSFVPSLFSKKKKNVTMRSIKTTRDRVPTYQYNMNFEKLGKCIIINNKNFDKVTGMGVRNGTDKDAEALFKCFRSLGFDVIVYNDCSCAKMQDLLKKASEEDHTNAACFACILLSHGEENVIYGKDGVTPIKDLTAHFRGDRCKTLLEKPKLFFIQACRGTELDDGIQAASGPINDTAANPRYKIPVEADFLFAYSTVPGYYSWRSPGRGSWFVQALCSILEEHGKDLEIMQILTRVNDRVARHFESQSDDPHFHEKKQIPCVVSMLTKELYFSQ
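Assay system: Uncleavable procaspase-7 mutant enzyme / Input: 2 µM procaspase-7 mutant as dispensed / Dosing: single nominal 8.5 µM compound dose, 0.8% DMSO final / Timing: 1 h enzyme–compound preincubation and 2 h substrate reaction, both 25 °C / Detection: p-Nitroaniline absorbance at 405 nm, read at 0 and 120 min / Replication: singlicate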
MsrA inhibitor: inhibits bovine methionine sulfoxide reductase A | inhibition, % at 15.5 µM | purified bovine MsrA, absorbance read-out | hit rate 0.75% among 360,000; in the data active = inhibition above about 4.5%;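 also: 0% = vehicle wells with enzyme and 100% = reference inhibitor wells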
TbMetRS confirm: confirmation of Trypanosoma brucei MetRS inhibitors | shares compounds with Tb MetRS inh | T. brucei MetRS enzyme, luminescence (ATP depletion) | inhibition, % at 11.9 µM | hit rate 93% among 1,400 | AID 624412; in the data active = inhibition above about 7%
Jurkat tox: Jurkat T cell cytotoxicity for MetRS hits; inhibition, % at 8.3 µM; hit rate 12% among 1,400; shares compounds with Tb MetRS inh; Jurkat cells viability, ATP luminescence; in the data active = inhibition above about 15%;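 also: 0% = vehicle and 100% = reference inhibitor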
TbMetRS FP orth: inhibits T. brucei methionyl tRNA synthetase in orthogonal FP test. inhibition, % at 11.9 µM. AID 651607. purified T. brucei MetRS, fluorescence polarization. hit rate 44% among 1,400. shares compounds with Tb MetRS inh; in the data active = inhibition above about 17%;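 also: 0% = vehicle wells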
An asterisk follows results filed as active; . = not tested or not shown. Only some compounds are listed: those with a hit (about 1.5% of all), similar ones and a draw of the others.

SMILES	bovine MsrA act	Tb MetRS inh	proCasp3 act	procasp7 counter	MsrA inhibitor	TbMetRS confirm	Jurkat tox	TbMetRS FP orth
Cc1ccc(S(=O)(=O)NC(=O)ON=Cc2ccc3c(c2)OCO3)cc1	.	.	.	.	0	.	.	.
Cn1cnc(S(=O)(=O)N2CCCCC2c2cc(C(=O)NCc3ccc(Cl)c(Cl)c3)no2)c1 (centres undefined)	-3	0	.	.	1	.	.	.
Cn1c2c(c(=O)n(C)c1=O)C(C(F)(F)F)(C(F)(F)F)N=C(c1ccc(Cl)cc1)N2	-6	-1	8	1	.	.	.	.
CCN(CC)CCNC(=O)c1ccc(NCN2C(=O)NC(c3ccccc3)(c3ccccc3)C2=O)cc1	.	.	.	.	1	.	.	.
Cc1ccc2nc(-c3cccc(Br)c3)c(Cc3ccsc3)n2c1	.	.	.	.	0	.	.	.
N#Cc1ccc(S(=O)(=O)NC(=O)[C@H]2O[C@@H](n3ccc(=O)[nH]c3=O)[C@H](O)[C@@H]2O)cc1	.	.	.	.	1	.	.	.
COc1ccc(C=CC(=O)c2c(N)n(C)c(=O)n(C)c2=O)cc1	.	.	.	.	4	.	.	.
CC1(C)NC(=O)N(CCCOc2ccc(Br)cc2Cl)C1=O	-2	11*	4	1	1	24*	-7	104*
CCCc1nc2c(=O)n(C)c(=O)nc-2n(C)n1	2	17*	.	.	1	20*	73*	5
Cc1ccc(-c2nc3c4ccccc4ccn3c2Cc2cccc(F)c2)cc1	.	.	.	.	1	.	.	.
CCO[C@H]1OC(C(=O)NCc2nc3ccccc3[nH]2)=C[C@@H](c2ccc(C(F)(F)F)cc2)[C@@H]1CCCO	0	11*	12	-6	0	35*	6	12
CCN1CCCC1Cn1cnc2c([nH]c3ccc(Cl)cc32)c1=O (centres undefined)	-3	10*	1	-1	3	14*	0	14
CCNC(=S)NNC(=O)c1ccc(S(=O)(=O)NCc2ccco2)cc1	-7	6.2*	-8	-9	2	25*	6	12
COC(=O)C1=C(C)N(Cc2cccc(C(F)(F)F)c2)C(=NCc2ccc(OC)cc2)NC1c1cccc(C(F)(F)F)c1 (centres undefined)	.	.	.	.	1	.	.	.
COCCNC(=O)c1c(N)[nH]c(C(=O)c2ccc(Br)cc2)c1-c1ccc(Br)cc1	.	.	.	.	0	.	.	.
CN(/N=C/c1ccc([N+](=O)[O-])o1)c1ccccc1	-3	-1	1	-2	1	.	.	.
CCCCOCCCNC(=O)C[C@H]1C[C@@]2(C(=O)OC)C(=C[C@H](C(C)(C)C)O[C@@H]2C)N(Cc2ccccc2)C1=O	.	.	.	.	1	.	.	.
CCCCCCCCN1C(=O)[C@@H](CC(=O)NCc2cccc(C(F)(F)F)c2)C[C@@]2(C(=O)OC)C1=C[C@H](C1CCCC1)O[C@@H]2C	.	.	.	.	0	.	.	.
O=C(NCc1nc2ccccc2[nH]1)C1=C[C@@H](c2ccc(Br)cc2)C[C@@H](OCc2ccc(CO)cc2)O1	-9	79*	5	-7	0	101*	4	84*
Cc1cc(O)c(/C=N/OCc2ccc(Cl)cc2Cl)c(=O)o1	-3	-1	-1	13	2	.	.	.
Cc1sc(-c2ccccn2)nc1OC(=O)c1ccc(Cl)c(Cl)c1	-3	14*	-4	2	1	3	2	0
Cc1cc(O)cc(=O)n1-c1cccc(Br)c1	.	.	.	.	0	.	.	.
CCOc1cc(/C=C2\SC(=S)N(NS(=O)(=O)c3ccccc3)C2=O)ccc1O	-3	9.0*	-12	-2	1	19*	0	24*
COC(=O)c1c(NC(=O)c2cnccn2)sc2c1CCC2	-1	0	-5	3	0	.	.	.
O=C1N(Cc2cccc(Cl)c2)C[C@@H]2C[C@@H](c3c[nH]c4ccccc34)N3CCC[C@@]123	-3	5.9*	1	8	-1	11*	5	8
SMILES	bovine MsrA act	Tb MetRS inh	proCasp3 act	procasp7 counter	MsrA inhibitor	TbMetRS confirm	Jurkat tox	TbMetRS FP orth
Cc1ccc2[nH]c(=O)c(CN(CC3CCCO3)C(=S)NCc3ccco3)cc2c1 (centres undefined)	-2	12*	-17	-17	0	23*	3	12
O=C(N[C@H](Cc1ccccc1)C(=O)NCC1CCCCC1)[C@H]1O[C@@H](n2ccc(=O)[nH]c2=O)[C@H](O)[C@@H]1O	.	.	.	.	0	.	.	.
Cn1nc(-c2ccccn2)nc2c(=O)n(C)c(=O)nc1-2	59*	31*	-11	-15	0	31*	66*	9
Cc1ccc2[nH]c(=O)c(CN(Cc3ccccc3)C(=S)NCCCN(C)C)cc2c1	-2	7.0*	0	-2	0	17*	17*	10
CC(C(=O)Nc1cccc([N+](=O)[O-])c1)n1nnc2ccccc21 (centres undefined)	-9	20*	8	0	0	31*	5	10
CN(C)c1nc(OCCNC(=O)Nc2ccccc2)nc(N2CCCCC2)n1	-3	0	1	-2	1	.	.	.
CN(CC(=O)Nc1ccc(Cl)c(C(F)(F)F)c1)C(=O)/C=C/c1ccco1	-1	29*	12	2	1	38*	1	21*
O=C(CSc1nc2cc3ccccc3cc2[nH]1)Nc1ccc(F)cc1	-4	22*	3	-2	1	28*	7	23*
CCn1ncc2c(=O)c(C(=O)c3ccccc3)c[nH]c21	.	.	.	.	1	.	.	.
CNC(=O)N(O)C1N(/N=C/c2ccc(SC)cc2)C(=S)SC1(C)C (centres undefined)	-6	0	11	0	3	.	.	.
CCCCOc1ccc(C(=O)NC2CCCCN(CCC)C2=O)cc1 (centres undefined)	.	.	.	.	0	.	.	.
